Laboratory results published in ChEMBL document CHEMBL1914305, “Synthesis and structure-activity evaluation of isatin-β-thiosemicarbazones with improved selective activity toward multidrug-resistant cells expressing P-glycoprotein” (J Med Chem, 2011).

Assays:
[1] = Cytotoxicity against P-gp expressing human KBV1 cells after 72 hrs by MTT assay in presence of 10 uM CsA; type: functional, cell-based; details: KB-V1, 72 h
In short: (§1)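 KB-3-1 and KB-V1 cells in DMEM. Test drug co-administered with a P-gp inhibitor at: verapamil 1 uM, CsA 10 uM, DCPQ 100 nM, TQR 100 nM. MTT assay after 72 h at 37 °C: 4000 cells/well, MTT 4 h, acidified ethanol, A570 corrected at 690 nm. IC50 ± SD at 50% of untreated absorbance. Three experiments in triplicate.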

[2] = Cytotoxicity against P-gp expressing human KBV1 cells after 72 hrs by MTT assay in presence of 1 uM verapamil; type: functional, cell-based; details: KB-V1, 72 h; in short: as §1
[3] = Cytotoxicity against human ZR-75B cells after 72 hrs by MTT assay; type: functional, cell-based
In short: (§2)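 Lines grown in RPMI with 10% FBS and 2 mM L-glutamine. MTT assay: 4000 cells/well attached 24 h before serially diluted drug, then 72 h exposure at 37 °C, 5% CO2. MTT in IMDM 4 h, lysis in acidified ethanol 15 min, absorbance 570 nm minus 690 nm. IC50 is the concentration halving untreated absorbance. Three independent experiments, each in triplicate.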

[4] = Cytotoxicity against human Ew36 cells selected at 120 ng/mL vincristine after 72 hrs by MTT assay; type: functional, cell-based; details: Ew36, 72 h; in short: as §2
NIH3T3 [5] = experiment: Cytotoxicity against mouse NIH/3T3 cells selected at 30 ug/ml vincristine after 72 hrs by MTT assay; type: functional, cell-based; details: NIH3T3, 72 h, in the assay text read “30 ng/ml” for “30 ug/ml”
In short: (§3)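 Grown in DMEM with 10% FBS. MTT assay: 4000 cells/well, 24 h settling, serial dilutions of drug, 72 h at 37 °C in 5% CO2. MTT in IMDM 4 h, then acidified ethanol 15 min, A570 with 690 nm background. IC50 is the concentration reducing absorbance to 50% of untreated control. Three experiments in triplicate. KB-V1-R comes from KB-V1 grown long-term drug-free.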

CHO [6] = experiment: Cytotoxicity against CHO cells after 72 hrs by MTT assay; type: cell-based; details: Cricetulus griseus
In short: (§4)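 CHO and colchicine-selected C5 cells kept in AlphaMEM with 10% FBS. MTT assay: 4000 cells/well settled 24 h, then serially diluted drug added. Incubated 72 h at 37 °C, 5% CO2. MTT in IMDM for 4 h, then acidified ethanol lysis for 15 min. Read A570, background-corrected at 690 nm. IC50 is the concentration giving 50% of untreated absorbance. Three experiments, each in triplicate.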

[7] = Aqueous solubility of the compound; type: physicochemical; details: buffer
[8] = Cytotoxicity against doxorubicin-selected human ZR-75B cells after 72 hrs by MTT assay; type: functional, cell-based; in short: as §2
[9] = Cytotoxicity against adriamycin-selected human MES-SA cells after 72 hrs by MTT assay; type: functional, cell-based
In short: (§5)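 MES-SA and MES-SA/Dx5 lines kept in McCoy's 5A with 10% FBS. MTT assay: seeded at 4000 cells/well for 24 h, serial drug dilutions, 72 h at 37 °C and 5% CO2. MTT 4 h, acidified ethanol lysis, A570 corrected at 690 nm. IC50 is 50% absorbance versus untreated wells. Three separate experiments in triplicate.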

OVCAR-8 = experiment: Cytotoxicity against human OVCAR8 cells after 72 hrs by MTT assay; type: functional, cell-based; details: OVCAR-8, 72 h; in short: as §2
[10] = Cytotoxicity against P-gp-negative human KB-3-1 cells after 72 hrs by MTT assay in presence of 10 uM CsA; type: functional, cell-based; details: KB 3-1, 72 h; in short: as §1
NIH3T3 [11] = experiment: Cytotoxicity against mouse NIH/3T3 cells selected at 1 ug/mL colchicine after 72 hrs by MTT assay; type: functional, cell-based; details: NIH3T3, 72 h; in short: as §3
NIH3T3 [12] = experiment: Cytotoxicity against mouse NIH/3T3 cells transfected with wild type p-glycoprotein ABCB1 selected at 600 ug/ml vincristine after 72 hrs by MTT assay; type: functional, cell-based; details: NIH3T3, 72 h, in the assay text read “600 ng/ml” for “600 ug/ml”; in short: as §3
[13] = Cytotoxicity against P-gp-negative human KB-3-1 cells after 72 hrs by MTT assay in presence of 1 uM verapamil; type: functional, cell-based; details: KB 3-1, 72 h; in short: as §1
NIH3T3 [14] = experiment: Cytotoxicity against mouse NIH/3T3 cells after 72 hrs by MTT assay; type: cell-based; details: NIH3T3, 72 h; in short: as §3
[15] = Cytotoxicity against P-gp expressing human KBV1 cells after 72 hrs by MTT assay in presence of 100 nM TQR; details: KB-V1, 72 h
LLC-PK1 [16] = experiment: Cytotoxicity against pig LLC-PK1 cells after 72 hrs by MTT assay; type: cell-based; details: Sus scrofa, LLC-PK1, 72 h
In short: (§6)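 LLC-PK1 empty-vector lines grown in M199 with 10% FBS; transfected lines also in 0.5 mg/mL G418. MTT assay: 4000 cells/well for 24 h, then serially diluted drug for 72 h at 37 °C, 5% CO2. MTT 4 h, acidified ethanol, A570 minus 690 nm. IC50 is 50% of untreated absorbance. Triplicate wells, three experiments.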

CHO [17] = experiment: Cytotoxicity against CHO cells selected at 1 ug/mL colchicine after 72 hrs by MTT assay; type: functional, cell-based; details: Cricetulus griseus; in short: as §4
MDA-MB-231 [18] = experiment: Cytotoxicity against human MDA-MB-231 cells after 72 hrs by MTT assay; type: functional, cell-based; details: MDA-MB-231, 72 h; in short: as §2
HEK293 [19] = experiment: Cytotoxicity against human HEK293 cells after 72 hrs by MTT assay; type: functional, cell-based; details: HEK293, 72 h; in short: as §3
[20] = Cytotoxicity against P-gp expressing human KBV1 cells after 72 hrs by MTT assay in presence of 100 uM DCPQ; details: KB-V1, 72 h
[21] = Cytotoxicity against P-gp-negative human KB-3-1 cells after 72 hrs by MTT assay in presence of 100 nM DCPQ; details: KB 3-1, 72 h
MDA-MB-231 [22] = experiment: Cytotoxicity against human MDA-MB-231 cells selected at 100 ug/ml vinblastine after 72 hrs by MTT assay; type: functional, cell-based; details: MDA-MB-231, 72 h, in the assay text read “100 ng/ml” for “100 ug/ml”; in short: as §2
HEK293 [23] = experiment: Cytotoxicity against human HEK293 cells transfected with plasmid expressing MDR1 after 72 hrs by MTT assay; type: functional, cell-based; details: HEK293, 72 h
In short: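 ABCB1-transfected HEK293 grown in DMEM with 10% FBS and 1 mg/mL G418. MTT assay: 4000 cells/well for 24 h, serial drug dilutions, 72 h at 37 °C, 5% CO2. MTT 4 h, acidified ethanol lysis, A570 corrected at 690 nm. IC50 at 50% of untreated absorbance. Three experiments in triplicate.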

[24] = Selectivity ratio of IC50 for pig LLC-PK1 cells transfected with empty vector to IC50 for pig LLC-PK1 cells; type: ADME, cell-based, Sus scrofa; details: read-out: Ratio IC50
In short: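 Selectivity ratio: IC50 in the parental or empty-vector cells divided by IC50 in the P-gp-expressing cells (KB-V1, or ABCB1-transfected LLC-PK1). MTT assay: 4000 cells/well established for 24 h, then 72 h exposure to serially diluted drug at 37 °C, 5% CO2. MTT for 4 h, acidified ethanol lysis, A570 corrected at A690. IC50 is the concentration giving 50% of untreated absorbance, from at least three experiments.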

NCI/ADR-RES = experiment: Cytotoxicity against adriamycin-selected human NCI/ADR-RES cells after 72 hrs by MTT assay; type: functional, cell-based; in short: as §2
NIH3T3 [25] = experiment: Cytotoxicity against mouse NIH/3T3 cells transfected with wild-type P-gp G185 after 72 hrs by MTT assay; type: functional, cell-based; details: NIH3T3, 72 h; in short: as §3
[26] = Cytotoxicity against human Ew36 cells after 72 hrs by MTT assay; type: functional, cell-based; details: Ew36, 72 h; in short: as §2
SW-620 [27] = experiment: Cytotoxicity against human SW620 cells selected at 20 ng/mL adriamycin after 72 hrs by MTT assay; type: functional, cell-based; details: SW-620, 72 h; in short: as §2
[28] = Cytotoxicity against human MES-SA cells after 72 hrs by MTT assay; type: functional, cell-based; in short: as §5
NIH3T3 [29] = experiment: Cytotoxicity against 2.4 ug/mL vincristine selected mouse NIH/3T3 cells transfected with P-gp Ser to Asp phosphorylation mutant after 72 hrs by MTT assay; type: functional, cell-based; details: NIH3T3, 72 h; in short: as §3
SW-620 [30] = experiment: Cytotoxicity against human SW620 cells after 72 hrs by MTT assay; type: functional, cell-based; details: SW-620, 72 h; in short: as §2
[31] = Cytotoxicity against P-gp-negative human KB-3-1 cells after 72 hrs by MTT assay in presence of 100 nM TQR; details: KB 3-1, 72 h
LLC-PK1 [32] = experiment: Cytotoxicity against pig LLC-PK1 cells transfected with empty vector after 72 hrs by MTT assay; type: cell-based; details: Sus scrofa, LLC-PK1, 72 h; in short: as §6

Question: Which IC50 [1] does the source give for `COc1ccc(NC(=S)NNC2=c3ccccc3=NC2=O)cc1` here?
Answer: 8.33 µM

Question: And the IC50 [2]?
Answer: 2.23 µM

Question: What about the IC50 [3] of the same compound?
Answer: 5.06 µM

Question: What about the IC50 [4] of the same compound?
Answer: 0.99 µM

Question: What about the IC50 (NIH3T3 [5]) of the same compound?
Answer: 4.58 µM

Question: What about the IC50 (CHO [6]) of the same compound?
Answer: 3.04 µM

Question: What about the solubility [7] of the same compound?
Answer: < 0.2 µg/mL

Question: And the IC50 [8]?
Answer: 1.21 µM

Question: And the IC50 [9]?
Answer: 13.8 µM

Question: And the IC50 (OVCAR-8)?
Answer: 6.69 µM

Question: What about the IC50 [10] of the same compound?
Answer: 11.4 µM

Question: And the IC50 (NIH3T3 [11])?
Answer: 3.17 µM

Question: And the IC50 (NIH3T3 [12])?
Answer: 3.59 µM

Question: What about the IC50 [13] of the same compound?
Answer: 9.68 µM

Question: And the IC50 (NIH3T3 [14])?
Answer: 8.12 µM

Question: What about the IC50 [15] of the same compound?
Answer: 11.6 µM

Question: And the IC50 (LLC-PK1 [16])?
Answer: 3.99 µM

Question: And the IC50 (CHO [17])?
Answer: 0.97 µM

Question: What about the IC50 (MDA-MB-231 [18]) of the same compound?
Answer: 13.8 µM

Question: What about the IC50 (HEK293 [19]) of the same compound?
Answer: 6.23 µM

Question: And the IC50 [20]?
Answer: 14 µM

Question: What about the IC50 [21] of the same compound?
Answer: 12.4 µM

Question: What about the IC50 (MDA-MB-231 [22]) of the same compound?
Answer: 4.86 µM

Question: And the IC50 (HEK293 [23])?
Answer: 2.55 µM

Question: And the selectivity ratio [24]?
Answer: 9.2

Question: And the IC50 (NCI/ADR-RES)?
Answer: 3.79 µM

Question: And the IC50 (NIH3T3 [25])?
Answer: 1.06 µM

Question: What about the IC50 [26] of the same compound?
Answer: 2.48 µM

Question: And the IC50 (SW-620 [27])?
Answer: 3.74 µM

Question: And the IC50 [28]?
Answer: 22.4 µM

Question: And the IC50 (NIH3T3 [29])?
Answer: 3.14 µM

Question: What about the IC50 (SW-620 [30]) of the same compound?
Answer: 9.04 µM

Question: And the IC50 [31]?
Answer: 12.1 µM

Question: What about the IC50 (LLC-PK1 [32]) of the same compound?
Answer: 36.8 µM
